According to ChEMBL document CHEMBL4837188, “Identification of Novel Tricyclic Benzo[1,3]oxazinyloxazolidinones as Potent Antibacterial Agents with Excellent Pharmacokinetic Profiles against Drug-Resistant Pathogens” (J Med Chem, 2021):
≈ marks a conversion by molar mass, not a printed value.

Assays:
Staphylococcus aureus [1] = assay: Antibacterial activity against Staphylococcus aureus ATCC 29213 assessed as inhibition of bacterial growth incubated for 18 hrs by broth microdilution method; format: functional
Procedure, shortened: (§1)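 Broth microdilution in 96-well plates. Media: cation-adjusted Mueller−Hinton broth for S. aureus, brain heart infusion for VRE, Mueller−Hinton broth for the other strains. Incubated at 37 °C for 18 h, then A600 read. Percent growth inhibition calculated against 1% DMSO vehicle.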

Escherichia coli = assay: Antibacterial activity against Escherichia coli 25922 assessed as inhibition of bacterial growth incubated for 18 hrs by broth microdilution method; format: functional; settings: ATCC 25922; procedure, shortened: as §1
Bacillus subtilis = assay: Antibacterial activity against Bacillus subtilis 168 assessed as inhibition of bacterial growth incubated for 18 hrs by broth microdilution method; format: functional; procedure, shortened: as §1
[2] = tested on: Mycobacterium tuberculosis; assay: Antitubercular activity against Mycobacterium tuberculosis H37Rv assessed as inhibition of bacterial growth incubated for 7 days by MABA; format: functional; settings: 168 h, time 7 day
Procedure, shortened: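 Microplate alamar blue assay. H37Rv or clinical isolates were grown to late log phase in 7H9 broth with glycerol, Tween 80 and ADC, then 2 × 10⁵ CFU added to two-fold dilutions. Final range 32–0.5 μg/mL, lowered to 2–0.016 μg/mL for active compounds. 37 °C, 7 days, then alamar blue 16 h. Fluorescence 530/590 nm. MIC is the lowest concentration giving ≥90% reduction; INH and RFP were controls.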

Enterococcus faecium [3] = assay: Antibacterial activity against Enterococcus faecium ATCC 49624 assessed as bacterial growth inhibition after 18 hrs by broth microdilution method; format: functional; procedure, shortened: as §1
Enterococcus faecium [4] = assay: Antibacterial activity against linezolid resistant Enterococcus faecium 13549 assessed as bacterial growth inhibition after 18 hrs by broth microdilution method; format: functional
Enterococcus faecalis [5] = assay: Antibacterial activity against linezolid resistant Enterococcus faecalis assessed as bacterial growth inhibition after 18 hrs by broth microdilution method; format: functional
Staphylococcus capitis = assay: Antibacterial activity against linezolid resistant Staphylococcus capitis assessed as bacterial growth inhibition after 18 hrs by broth microdilution method; format: functional
Enterococcus faecalis [6] = assay: Antibacterial activity against Enterococcus faecalis ATCC 29212 assessed as bacterial growth inhibition after 18 hrs by broth microdilution method; format: functional; procedure, shortened: as §1
[7] = tested on: Staphylococcus epidermidis; assay: Antibacterial activity against methicillin resistant Staphylococcus epidermidis assessed as bacterial growth inhibition after 18 hrs by broth microdilution method; format: functional
Staphylococcus aureus [8] = assay: Antibacterial activity against methicillin resistant Staphylococcus aureus assessed as bacterial growth inhibition after 18 hrs by broth microdilution method; format: functional
Staphylococcus aureus [9] = assay: Antibacterial activity against vancomycin intermediate Staphylococcus aureus assessed as bacterial growth inhibition after 18 hrs by broth microdilution method; format: functional
Enterococcus = assay: Antibacterial activity against vancomycin resistant Enterococcus assessed as bacterial growth inhibition after 18 hrs by broth microdilution method; format: functional
[10] = Metabolic stability in CD-1 mouse liver microsomes incubated for 30 mins by LC-MS analysis; format: ADME, Microsome
Procedure, shortened: (§2)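 Microsomes from male CD-1 mouse or pooled human, 1 mg/mL protein in 0.05 M phosphate buffer pH 7.4. Compound at final 0.1 μM with DMSO cosolvent. Incubated at 37 °C with 1 mM NADPH, or with buffer in place of NADPH. Sampled at 0 and 30 min and quenched with acetonitrile. LC−MS measurement; substrate remaining at 30 min normalized to time zero.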

[11] = Metabolic stability in pooled human liver microsomes incubated for 30 mins by LC-MS analysis; format: ADME, Microsome; settings: read-out: Stabilty; procedure, shortened: as §2
[12] = Metabolic stability in CD-1 mouse liver microsomes assessed as substrate remaining in presence of NADPH incubated for 30 mins by LC-MS analysis; format: ADME, Microsome; settings: read-out: Stabilty; procedure, shortened: as §2
[13] = Metabolic stability in pooled human liver microsomes assessed as substrate remaining in presence of NADPH incubated for 30 mins by LC-MS analysis; format: ADME, Microsome; settings: read-out: Stabilty; procedure, shortened: as §2
[14] = Mycobacterium tuberculosis, H37Rv, read-out: MIC

Structure (SMILES) | MIC (Staphylococcus aureus [1]) [µg/mL] | MIC (Escherichia coli) [µg/mL] | MIC (Bacillus subtilis) [µg/mL] | MIC [2, 14] [µg/mL] | also measured
CC(=O)NC[C@@H]1OC(=O)N2Cc3cc(F)c(-c4ccc(C#N)nc4)cc3O[C@@H]12 (racemic) | > 64 | > 64 | > 64 | > 32 | –
CC(=O)NC[C@H]1OC(=O)N2Cc3cc(-c4ccc(C#N)nc4)c(F)cc3O[C@H]12 | > 64 | – | – | > 32 | –
NC[C@@H]1OC(=O)N2Cc3cc(F)c(N4CCOCC4)cc3O[C@@H]12 (racemic) | – | – | – | > 32 | –
CC(=O)NC[C@@H]1OC(=O)N2Cc3cc(-c4ccc(-c5nnn(C)n5)nc4)c(F)cc3O[C@@H]12 | 0.125 (≈ 0.284 µM) | > 64 | 0.125 (≈ 0.284 µM) | 0.54 (≈ 1.23 µM) | MIC (Enterococcus faecium [3]): 1 µg/mL (≈ 2.28 µM); MIC (Enterococcus faecium [4]): 2 µg/mL (≈ 4.55 µM); MIC (Enterococcus faecalis [5]): 1 µg/mL (≈ 2.28 µM); MIC (Staphylococcus capitis): 2 µg/mL (≈ 4.55 µM); MIC (Enterococcus faecalis [6]): 0.5 µg/mL (≈ 1.14 µM); MIC [7]: 1 µg/mL (≈ 2.28 µM); MIC (Staphylococcus aureus [8]): 0.5 µg/mL (≈ 1.14 µM); MIC (Staphylococcus aureus [9]): 0.5 µg/mL (≈ 1.14 µM); MIC (Enterococcus): 0.25 µg/mL (≈ 0.569 µM)
CC(=O)NCC1OC(=O)N2Cc3cc(-c4ccc(C#N)nc4)c(F)cc3OC12 (racemic; cis) | – | – | – | – | MIC [2]: 15.51 µg/mL (≈ 40.6 µM)
NC[C@@H]1OC(=O)N2Cc3cc(N4CCOCC4)ccc3O[C@@H]12 | – | – | – | > 32 | –
CN[C@H](CC(C)C)C(=O)N[C@H]1C(=O)N[C@@H](CC(N)=O)C(=O)N[C@H]2C(=O)N[C@H]3C(=O)N[C@H](C(=O)N[C@H](C(=O)O)c4cc(O)cc(O)c4-c4cc3ccc4O)[C@H](O)c3ccc(c(Cl)c3)Oc3cc2cc(c3O[C@@H]2O[C@H](CO)[C@@H](O)[C@H](O)[C@H]2O[C@H]2C[C@](C)(N)[C@H](O)[C@H](C)O2)Oc2ccc(cc2Cl)[C@H]1O [VANCOMYCIN] | – | 64 (≈ 44.2 µM) | 0.25 (≈ 0.173 µM) | – | MIC [7]: < 2 µg/mL; MIC (Staphylococcus aureus [9]): > 32 µg/mL; MIC (Enterococcus): > 32 µg/mL
CC(=O)NC[C@@H]1OC(=O)N2c3cc(F)c(Br)cc3OC[C@@H]12 | – | – | – | – | Stabilty ([10]; mouse, microsomes, 0.5 h): 125%; remaining at 0.5 h [11]: 110%; remaining at 0.5 h [12]: 73.4%; remaining at 0.5 h [13]: 71.4%
NC[C@@H]1OC(=O)N2Cc3cc(N4CCOCC4)c(F)cc3O[C@@H]12 | > 64 | > 64 | > 64 | > 32 | –
N#Cc1ccc(-c2cc3c(cc2F)CN2C(=O)O[C@@H](CN)[C@@H]2O3)cn1 (racemic) | > 64 | > 64 | > 64 | > 32 | –
N#Cc1ccc(-c2ccc3c(c2)CN2C(=O)O[C@@H](CN)[C@@H]2O3)cn1 | > 64 | > 64 | > 64 | 2.94 (≈ 9.12 µM) | –
CC(=O)NC[C@@H]1OC(=O)N2Cc3cc(N4CCOCC4)c(F)cc3O[C@@H]12 | 2 (≈ 5.47 µM) | > 64 | 8 (≈ 21.9 µM) | 31.7 (≈ 86.8 µM) | –
CC(=O)NCC1OC(=O)N2Cc3cc(-c4ccc(C#N)nc4)c(F)cc3OC12 (racemic; trans) | – | – | – | – | MIC [2]: 1.58 µg/mL (≈ 4.13 µM)
CC(=O)NC[C@@H]1OC(=O)N2Cc3cc(F)c(N4CCOCC4)cc3O[C@@H]12 (racemic) | – | – | – | > 32 | –
CC(=O)NC[C@H]1CN(c2ccc(N3CCOCC3)c(F)c2)C(=O)O1 [LINEZOLID] | 0.125 (≈ 0.371 µM) | > 64 | 0.25 (≈ 0.741 µM) | 0.88 (≈ 2.61 µM) | MIC (Enterococcus faecium [3]): 2 µg/mL (≈ 5.93 µM); MIC (Enterococcus faecium [4]): 8 µg/mL (≈ 23.7 µM); MIC (Staphylococcus capitis): ≥ 16 µg/mL
CC1(C)S[C@@H]2[C@H](NC(=O)[C@H](N)c3ccccc3)C(=O)N2[C@H]1C(=O)O [AMPICILLIN] | 0.25 (≈ 0.715 µM) | – | 0.25 (≈ 0.715 µM) | – | MIC [7]: > 32 µg/mL; MIC (Staphylococcus aureus [8]): > 32 µg/mL
Cn1nnc(-c2ccc(-c3cc4c(cc3F)O[C@H]3[C@H](CN)OC(=O)N3C4)cn2)n1 | 32 (≈ 80.5 µM) | > 64 | > 64 | 0.47 (≈ 1.18 µM) | –
N#Cc1ccc(-c2cc3c(cc2F)O[C@H]2[C@H](CN)OC(=O)N2C3)cn1 | – | – | – | 0.26 (≈ 0.764 µM) | –
CC(=O)NC[C@@H]1OC(=O)N2Cc3cc(N4CCOCC4)ccc3O[C@@H]12 | – | – | – | > 32 | –
CC(=O)NC[C@@H]1OC(=O)N2Cc3cc(-c4ccc(C#N)nc4)ccc3O[C@@H]12 | 0.5 (≈ 1.37 µM) | > 64 | 1 (≈ 2.74 µM) | 12.2 (≈ 33.6 µM) | –
CC(=O)NC[C@@H]1OC(=O)N2Cc3cc(Br)c(F)cc3O[C@@H]12 | – | – | – | – | remaining at 0.5 h ([10]; CD-1, mouse, liver microsomes, read-out: Stabilty): 102%; remaining at 0.5 h [11]: 93.8%; remaining at 0.5 h [12]: 105%; remaining at 0.5 h [13]: 111%
